Screening results as filed in PubChem.
A selection: hits, their analogues and other compounds. The true share with any hit is near 1.7%.
TPT1 inh: Candida albicans TPT1 enzyme inhibitors, primary screen, biochemical, fluorescence polarization | inhibition, % at 5 µM | tRNA 2'-phosphotransferase TPT1 (Candida albicans SC5314) | actives 0.81% (n = 300,000) | recombinant caTPT1, FP RNA substrate dephosphorylation | AID 1962, 2009;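 active = inhibition above the mean of all tested compounds plus 3 SD, set per screening campaign, cut at about 24% in these data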;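 note: plate controls were DMSO alone for no effect and ferristatin control at 100 nM for full effect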
HNF4A DNA FP: change in binding of human HNF4A to DNA, primary screen, biochemical, fluorescence polarization, FITC-DNA; 1 h; activity change, % at 10 µM; actives 0.3% (n = 360,000); in the data active = activity change above about 30%, passing the limit was not always enough
Rev-erbA mod: modulators of Rev-erb alpha DNA binding, primary screen, biochemical, FITC-DNA, fluorescence polarization, uHTS; activity, % at 10 µM; actives 0.79% (n = 370,000); Nuclear receptor subfamily 1 group D member 1 (Homo sapiens), P20393; Rev-erbα–FITC-DNA binding, 90 min;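 active = activity above about 14%, limit read from the data; passing the limit was not always enough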;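 note: 0% = DMSO wells with 35 nM protein and 100% = DMSO wells with 750 nM protein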
Target sequence (P20393 whole entry, looked up): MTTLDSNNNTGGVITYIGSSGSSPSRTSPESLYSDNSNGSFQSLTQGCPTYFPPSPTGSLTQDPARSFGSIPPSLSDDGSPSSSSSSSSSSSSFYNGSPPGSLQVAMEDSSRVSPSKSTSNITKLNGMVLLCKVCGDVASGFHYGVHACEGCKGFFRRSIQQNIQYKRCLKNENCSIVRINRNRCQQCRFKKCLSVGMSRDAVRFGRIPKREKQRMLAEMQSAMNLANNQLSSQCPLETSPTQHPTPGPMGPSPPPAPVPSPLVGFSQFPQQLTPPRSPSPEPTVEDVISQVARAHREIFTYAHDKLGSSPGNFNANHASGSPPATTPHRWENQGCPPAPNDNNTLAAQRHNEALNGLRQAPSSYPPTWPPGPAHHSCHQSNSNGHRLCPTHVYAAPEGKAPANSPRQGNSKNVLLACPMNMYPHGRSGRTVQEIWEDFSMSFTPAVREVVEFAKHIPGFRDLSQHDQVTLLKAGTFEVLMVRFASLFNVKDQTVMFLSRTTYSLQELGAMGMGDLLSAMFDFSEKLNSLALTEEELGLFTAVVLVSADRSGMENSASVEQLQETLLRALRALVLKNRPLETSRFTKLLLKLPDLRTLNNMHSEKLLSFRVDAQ
CSN inh: inhibitors of CSN-mediated cullin deneddylation, primary screen, biochemical, fluorescence polarization, uHTS; Purified CSN, SCF-Nedd8-OG deneddylation; inhibition, % at 12.5 µM; actives 0.38% (n = 360,000); AID 651999, 2013;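 active = pattern-corrected inhibition above about 35%, with an unprinted fluorescence ratio check between 0.5 and 1.5, limit read from the data, passing the limit was not always enough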;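 note: 0% = enzyme with substrate and 100% = substrate without enzyme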
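test system = HEK293T-derived human Csn5 enzyme | amount = 0.24 nM Csn5 enzyme, final concentration | medium = Tris/NaCl/DTT buffer, pH 7.5 | schedule = 90 min reaction at room temperature | signal = FP | evaluation = inhibition of Csn5 cleavage, % | compound dosing = single dose of 12.5 µM compound with 0.25% DMSO | probe or stimulus = 10 nM SCFSkp2-Nedd8OG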
Rev-erbA confirm: modulators of Rev-erb alpha DNA binding, confirmation, biochemical, FITC-DNA, fluorescence polarization, single point. shares compounds with Rev-erbA mod. 90 min. activation, % at 25 µM. actives 61% (n = 3,000);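 active = activation at or above a set limit, or at least 3 SD above the negative control mean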;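 note: 0% = 35 nM protein with DMSO and 100% = 750 nM protein high control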
RORg DNA counter: modulation of RORgamma DNA binding, dose response, counter-screen for Rev-erb alpha modulator project, biochemical, fluorescence polarization, FITC-DNA. shares compounds with Rev-erbA mod. purified RORgamma protein-FITC-DNA binding. IC50, µM. actives 8% (n = 910). AID 1259320, 2017;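 active = Compounds whose fitted half-maximal concentration for disrupting protein-DNA binding is below 10 micromolar; the record names Rev-erb in its text, so the target is in doubt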
* = called active by the depositor; / = no result given.

SMILES	TPT1 inh	HNF4A DNA FP	Rev-erbA mod	CSN inh	Rev-erbA confirm	others
COc1ccc(-c2c(C#N)c(C)nc3c2C(=O)c2ccccc2-3)cc1	-3.1	24.1	150.6*	15.7	122.2*
Oc1ccc(Cl)cc1N=Cc1sc2ccccc2c1Cl	10.9	4.4	8.3	2.2	/
Cc1nc(SCc2nc3ccc(C(=O)c4ccccc4)cc3[nH]2)c2oc3ccccc3c2n1	/	-0.1	63.3*	29.4	75.5*
CCCCC(=O)Nc1ccc(NC(=O)c2ccc([N+](=O)[O-])cc2)cc1OC	1.1	-0.7	-7.3	-6.9	/
CC(=O)Nc1ccc2c(c1)-c1ccc(F)cc1C2	/	-1.0	0.3	1.3	/
CCC(C)(C)C(=O)N1CCC(C(=O)NC2CCCc3ccccc32)CC1 (centres undefined)	/	/	-0.3	/	/
O=C(O)c1cc(-c2ccc(/C=C3/SC(=S)N(Cc4ccccc4)C3=O)o2)ccc1Cl	/	96.1	21.5*	40.0	18.0
COc1ccc(OC)c2c1sc(=NC(=O)C1CCCCC1)n2C	-0.8	1.7	44.0*	-2.9	-14.9
Cc1cc(C)c(-c2csc(NC(=O)C3=COCCO3)n2)cc1C	-1.4	1.6	19.1*	1.8	6.3
COC(=O)Nc1nc(-c2ccccc2)c(C(=O)c2ccc(Cl)cc2)s1	-5.4	-1.7	29.8*	-5.1	30.8*
Cc1cc(OC(C)C(=O)NCc2cccnc2)c2c(C)c(Cc3ccccc3)c(=O)oc2c1 (centres undefined)	2.4	-2.2	106.6*	5.5	104.5*	RORg DNA counter=>40
Cc1sc2nc(CN3CCOCC3)[nH]c(=O)c2c1-c1ccccc1	-1.0	1.0	-4.3	3.4	/
COc1ccccc1C(=O)N1CCN(C(=O)[C@@H](Cc2ccccc2)NC(=O)[C@H]2O[C@@H](n3ccc(=O)[nH]c3=O)[C@H](O)[C@@H]2O)CC1	/	/	-0.3	/	/
O=C(OC12CCCN(C1)/C(=C/c1cccnc1)C2)c1cccc(F)c1 (centres undefined)	/	/	1.2	/	/
C[C@H](CO)N1C[C@H](C)[C@@H](CN(C)Cc2ccc(Oc3ccccc3)cc2)OCc2cnnn2CCCC1=O	/	-2.0	0.2	-3.5	/
Clc1cccc(Cc2c(-c3cccc(Cl)c3)nc3ccc(Br)cn23)c1	/	2.6	25.9*	2.3	18.6*
COc1cc(-c2cc(C(=O)Nc3cccc(S(=O)(=O)N(C)C)c3)c3ccccc3n2)cc(OC)c1OC	-1.3	-2.1	15.2*	2.9	-8.6
O=C(CSc1nc2ccccc2nc1N1CCOCC1)N1CCN(c2cccc(C(F)(F)F)c2)CC1	/	/	-3.5	/	/
CC(C)OC(=O)CSc1nc(N)c(C#N)cc1C#N	0.5	0.6	9.1	-5.7	/
CC(=O)Nc1ccc(NC(=O)CCc2nc3sc4c(c3c(=O)[nH]2)CCCC4)cc1	9.1	1.8	-2.3	5.0	/
Cc1ccc(-c2nc3ccc(Br)cn3c2Cc2cccc(Cl)c2)cc1	/	9.6	18.9*	8.0	9.7
CN(CCNC(=O)c1cc2c(=O)n(C)c3ccccc3c2n1C)Cc1ccccc1	0.0	-2.8	-3.3	4.4	/
C[N+]1(C)C2CC[C@H]1CC(OC(=O)C(O)c1ccccc1)C2 (some centres undefined)	/	/	0.5	/	/
O=C(Nc1ccc(Cl)cn1)c1cccc(S(=O)(=O)N2CCCC2)c1	-2.9	-2.8	0.5	3.0	/
O=C(NCC(c1ccccc1)c1ccccc1)[C@H](Cc1ccccc1)NC1(C(=O)NC2CCCCC2)CCCC1	/	/	2.0	/	/
SMILES	TPT1 inh	HNF4A DNA FP	Rev-erbA mod	CSN inh	Rev-erbA confirm	others
CCNc1nc(C)cc(COC)c1C#N	-1.1	0.4	-2.8	-2.5	/
CCc1ccc(CNC(=O)c2ccc(OC3CCN(C(C)=O)CC3)c(OC)c2)nc1	3.1	-1.2	-2.4	-0.7	/
CCOc1ccc(NC(=O)COC(=O)c2ccc(S(=O)(=O)N3CCOCC3)cc2)cc1	/	2.2	0.0	-0.7	/
CCOC(=O)/C(C#N)=C/c1cc2ccccc2nc1N1CCCCC1	9.1	16.9	43.3*	11.5	43.0*	RORg DNA counter=>40
C#CCN(Cc1ccco1)C(=O)c1nnc2c3cc(OC)ccc3n(S(=O)(=O)c3ccc(OC)cc3)c2n1	/	/	-17.9	/	/
O=C(NCc1ccc(-c2nc3ccccc3s2)cc1)c1ccc(Br)o1	-1.0	2.8	20.6*	3.4	13.1
COc1ccc(CNC(=O)C2CCCN(c3nc4ccccc4o3)C2)cc1 (centres undefined)	/	/	3.5	/	/
COc1cc2sc3ccc(C#Cc4ccccn4)cc3c(=O)c2cc1OC	2.7	174.8	26.5*	54.4*	27.1*
CN1CCN(c2ccccc2NC(=O)c2ccc(N3CCCC3)c([N+](=O)[O-])c2)CC1	-2.0	-1.5	16.1*	-5.2	8.8
CCOC(=O)C1=C(c2ccccc2)NC(=O)NC1c1ccc(N(C)C)cc1 (centres undefined)	-2.1	1.3	/	2.3	/
CCCn1c(N)c(C(=O)CSc2nnc(-c3c[nH]c4ccccc34)n2C2CC2)c(=O)[nH]c1=O	/	2.3	-7.0	-1.7	/
NC(=O)c1ncn([C@@H]2O[C@H](C(=O)N[C@H](Cc3ccccc3)C(=O)N3CCN(CC(=O)Nc4ccccn4)CC3)[C@@H](O)[C@H]2O)n1	/	/	-2.6	/	/
CC1=CC2=NC(=O)/C(=C\c3cccn3CCOc3ccccc3C)C(=N)N2O1	-0.7	2.0	2.5	-2.1	/
CCn1c(=O)c(C(=O)Nc2ccccc2S(N)(=O)=O)c(O)c2ccccc21	-0.2	-4.0	19.8*	-1.0	17.0
COc1ccc(OC)c(Nc2ncnc3ccc(Br)cc23)c1	-0.9	2.5	59.1*	-1.0	29.0*
COC(=O)CN1CCN(C(=O)c2csc(-c3ccccc3)n2)CC1	/	/	-1.0	/	/
O=C(NCc1ccc(-c2nc3ccccc3s2)cc1)c1cc2ccccc2o1	-1.0	4.6	10.3	-3.1	/
COC(=O)C1=C(C)N(Cc2cccc(C(F)(F)F)c2)C(=NCc2ccc3c(c2)OCO3)NC1c1ccc(Cl)cc1 (centres undefined)	/	/	-2.5	/	/
Cc1ccc(N(Cc2cc3ccc(C)cc3[nH]c2=O)S(=O)(=O)c2ccccc2)c(C)c1	-0.9	0.1	14.9*	2.5	9.0
CCC1CCCCN1S(=O)(=O)c1ccc(NC(=O)C2CC(=O)N(C(C)(C)C)C2)cc1 (centres undefined)	/	-1.5	5.0	1.4	/
CCOc1ccc2c(c1)nc(SCC(=O)c1ccc(Br)s1)n2C	6.3	1.7	25.1*	5.3	14.4
Cc1ccc(-c2nc3cc(Br)cnc3nc2-c2ccc(C)cc2)cc1	0.0	-2.0	25.6*	-1.5	15.9
Cc1cc(C(=O)N2CCN(S(C)(=O)=O)CC2)sc1-c1ccccc1	-1.3	20.0	41.2*	2.1	35.0*
